Assay results: ChEMBL document CHEMBL1135528, “Monocyclic human tachykinin NK-2 receptor antagonists as evolution of a potent bicyclic antagonist: QSAR and site-directed mutagenesis studies” (J Med Chem, 2002)
Where a chain is given by its changes, count along the chain named. Activity calls are given as the source filed them. The calls are words filed in the database; no cut-off is given here. Where a SMILES comes first, the peptide text is derived from it. Bridges are numbered along the chain shown (N, C = ends). [ ]: non-standard residue; d: D form. The star is where a group is joined. NH(β-GlcNAc) = CC(=O)N[C@@H]1[C@@H](O)[C@H](O)[C@@H](CO)O[C@H]1N*; Dap = NC[C@H](N)C(=O)O

What was measured:
[1] = test system: Substance-K receptor (Homo sapiens), P21452 [I202F]; experiment: Binding affinity against I202F human neurokinin-2 receptor (hNK-2R) using [3H]nepadutant as a radioligand
Procedure, shortened: (§1)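 Membranes from cells stably transfected with wild-type or mutant hNK-2R, incubated with [3H]nepadutant for 60 min at 20 °C in 50 mM Tris-HCl pH 7.4 containing peptidase inhibitors, 150 mM NaCl, 5 mM MnCl2 and 1 g/L BSA. Competitors ranged 0.3 pM–10 μM. Nonspecific binding was defined with 1 mM unlabeled ligand. Bound label was collected by filtration and counted. Means from ≥3 duplicate experiments.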

[2] = test system: Substance-K receptor (Homo sapiens), P21452 [Y206F]; experiment: Binding affinity against Y206F human neurokinin-2 receptor (hNK-2R) using [3H]nepadutant as a radioligand; procedure, shortened: as §1
[3] = test system: T1, Substance-K receptor (Homo sapiens), P21452 [S170A]
T1 sequence (whole entry): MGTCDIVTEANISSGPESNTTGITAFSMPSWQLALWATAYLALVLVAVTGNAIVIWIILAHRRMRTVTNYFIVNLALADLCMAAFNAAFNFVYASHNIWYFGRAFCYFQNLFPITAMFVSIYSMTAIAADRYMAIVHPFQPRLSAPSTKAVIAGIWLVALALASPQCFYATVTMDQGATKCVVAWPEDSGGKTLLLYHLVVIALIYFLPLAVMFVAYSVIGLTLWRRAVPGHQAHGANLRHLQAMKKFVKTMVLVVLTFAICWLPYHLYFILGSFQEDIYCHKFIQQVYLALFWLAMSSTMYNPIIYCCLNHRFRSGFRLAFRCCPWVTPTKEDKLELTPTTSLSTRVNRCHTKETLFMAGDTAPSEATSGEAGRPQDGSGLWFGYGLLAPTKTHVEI

[4] = test system: T1, Substance-K receptor (Homo sapiens), P21452 [S170A]; experiment: Binding affinity against S170A human neurokinin-2 receptor (hNK-2R) using [3H]nepadutant as a radioligand; procedure, shortened: as §1
[5] = biological target: T2, Substance-K receptor (Homo sapiens) (UniProt P21452); experiment: Binding affinity against wild-type human Wild-type tachykinin receptor 2 (hNK-2R) using [125I]-NKA as a radioligand
T2 sequence (whole entry): T1 sequence (whole entry) with A170S

[6] = test system: Substance-K receptor (Homo sapiens), P21452 [Y289T]; experiment: Binding affinity against Y289T human neurokinin-2 receptor (hNK-2R) using [3H]nepadutant as a radioligand; procedure, shortened: as §1
[7] = test system: Substance-K receptor (Homo sapiens), P21452 [Y107A]; experiment: Binding affinity against Y107A human neurokinin-2 receptor (hNK-2R) using [3H]nepadutant as a radioligand; procedure, shortened: as §1
[8] = test system: Substance-K receptor (Homo sapiens), P21452 [N110A]; experiment: Binding affinity against N110A human neurokinin-2 receptor (hNK-2R) using [3H]nepadutant as a radioligand; UB is Undetectable Binding; procedure, shortened: as §1
[9] = test system: Substance-K receptor (Homo sapiens), P21452 [F293A]; experiment: Binding affinity against F293A human neurokinin-2 receptor (hNK-2R) using [3H]nepadutant as a radioligand; procedure, shortened: as §1
[10] = test system: Substance-K receptor (Homo sapiens), P21452 [F168A]; experiment: Binding affinity against F168A human neurokinin-2 receptor (hNK-2R) using [3H]-nepadutant as a radioligand; procedure, shortened: as §1
[11] = test system: T3, Substance-K receptor (Homo sapiens), P21452 [Y266F]
T3 sequence (whole entry): T1 sequence (whole entry) with A170S, Y266F

[12] = test system: Substance-K receptor (Homo sapiens), P21452 [Y169A]; experiment: Binding affinity against Y169A human neurokinin-2 receptor (hNK-2R) using [3H]nepadutant as a radioligand; procedure, shortened: as §1
[13] = biological target: T2, Substance-K receptor (Homo sapiens); experiment: Binding affinity against wild-type human Wild-type tachykinin receptor 2 (hNK-2R) using [3H]-SR-48,968 as a radioligand
Procedure, shortened: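 Radioligand [3H]SR48968 was incubated for 30 min at 20 °C with membranes from stably transfected wild-type or mutant hNK-2R cells, in Tris-HCl 50 mM pH 7.4 buffer with protease inhibitors, NaCl, MnCl2 and BSA. Test ligands ranged 0.3 pM–10 μM, with nonspecific binding in 1 mM unlabeled ligand. Filtration through PEI-soaked filters was followed by scintillation counting. pKi was derived by curve fitting, duplicate determinations.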

[14] = test system: Substance-K receptor (Homo sapiens), P21452 [F112A]; experiment: Binding affinity against F112A human neurokinin-2 receptor (hNK-2R) using [3H]nepadutant as a radioligand; procedure, shortened: as §1
Sequence of Substance-K receptor (Homo sapiens), P21452 [F112A] (P21452 whole entry F112A): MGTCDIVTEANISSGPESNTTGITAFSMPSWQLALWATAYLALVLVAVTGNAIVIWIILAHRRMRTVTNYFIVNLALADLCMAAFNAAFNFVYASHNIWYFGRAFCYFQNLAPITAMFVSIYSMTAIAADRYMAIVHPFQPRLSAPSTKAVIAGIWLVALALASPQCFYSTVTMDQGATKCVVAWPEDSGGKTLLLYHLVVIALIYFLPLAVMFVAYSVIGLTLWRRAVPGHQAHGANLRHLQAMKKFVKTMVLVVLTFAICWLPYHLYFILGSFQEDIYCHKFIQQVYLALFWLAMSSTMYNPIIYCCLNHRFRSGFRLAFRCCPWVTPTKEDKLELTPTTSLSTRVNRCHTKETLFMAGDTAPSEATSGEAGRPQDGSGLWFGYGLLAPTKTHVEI

Sequence of Substance-K receptor (Homo sapiens), P21452 [Y107A] (P21452 whole entry Y107A): as the sequence (P21452 whole entry F112A) above, with Y107A, A112F counted along it
Sequence of Substance-K receptor (Homo sapiens), P21452 [Y206F] (P21452 whole entry Y206F): as the sequence (P21452 whole entry F112A) above, with A112F, Y206F counted along it
Sequence of Substance-K receptor (Homo sapiens), P21452 [N110A] (P21452 whole entry N110A): as the sequence (P21452 whole entry F112A) above, with N110A, A112F counted along it
Sequence of Substance-K receptor (Homo sapiens), P21452 [Y169A] (P21452 whole entry Y169A): as the sequence (P21452 whole entry F112A) above, with A112F, Y169A counted along it
Sequence of Substance-K receptor (Homo sapiens), P21452 [F293A] (P21452 whole entry F293A): as the sequence (P21452 whole entry F112A) above, with A112F, F293A counted along it
Sequence of Substance-K receptor (Homo sapiens), P21452 [F168A] (P21452 whole entry F168A): as the sequence (P21452 whole entry F112A) above, with A112F, F168A counted along it
Sequence of Substance-K receptor (Homo sapiens), P21452 [Y289T] (P21452 whole entry Y289T): as the sequence (P21452 whole entry F112A) above, with A112F, Y289T counted along it
Sequence of Substance-K receptor (Homo sapiens), P21452 [I202F] (P21452 whole entry I202F): as the sequence (P21452 whole entry F112A) above, with A112F, I202F counted along it

KD/Ki [1]: 0.44 nM | KD/Ki [2]: 1.1 nM | KD/Ki [3]: 1.9 nM | KD/Ki [4]: 1.5 nM | KD/Ki [5]: 2.4 nM | KD/Ki [6]: 11.2 nM | KD/Ki [7]: 0.75 nM | UB [8]: inactive | KD/Ki [9]: 7.4 nM | KD/Ki [10]: 4.1 nM | KD/Ki [11]: 16.3 nM | KD/Ki [12]: 4.1 nM | KD/Ki [13]: 9.1 nM | KD/Ki [14]: 22.1 nM
Structure (SMILES): CC(=O)N[C@@H]1[C@@H](O)[C@H](O)[C@@H](CO)O[C@H]1NC(=O)C[C@@H]1NC(=O)[C@H](CC(C)C)NC(=O)[C@@H]2CNC(=O)C[C@H](NC1=O)C(=O)N[C@@H](Cc1c[nH]c3ccccc13)C(=O)N[C@@H](Cc1ccccc1)C(=O)N2 (cyclo(D(NH(β-GlcNAc))DWF[Dap]L); lactam 2-5)
